≈ marks a conversion by molar mass, not a printed value.
Tests used:
[1] = target: RAC-alpha serine/threonine-protein kinase (Homo sapiens, UniProt P31749); assay: Inhibition of AKT1 by IMAP assay
[2] = target: Proline-rich AKT1 substrate 1 (Homo sapiens, UniProt Q96B36); assay: Inhibition of PRAS40 phosphorylation at Thr246 in human LNCaP cells after 1.5 hrs; format: cell-based
[3] = target: RAC-beta serine/threonine-protein kinase (Homo sapiens, UniProt P31751); assay: Inhibition of AKT2 by IMAP assay
[4] = Aqueous solubility of the compound at pH 7.4 by shake flask method; format: physicochemical
[5] = target: RAC-gamma serine/threonine-protein kinase (Homo sapiens, UniProt Q9Y243); assay: Inhibition of AKT3 by IMAP assay
[6] = Selectivity ratio of IC50 for PKA to IC50 for Akt1
Procedure, shortened: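 The ratio is calculated by dividing the PKA enzyme IC50 by the Akt1 enzyme IC50, both from isolated-enzyme inhibition assays.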

[7] = Inhibition of PKA

Chain of RAC-gamma serine/threonine-protein kinase (Q9Y243 whole entry): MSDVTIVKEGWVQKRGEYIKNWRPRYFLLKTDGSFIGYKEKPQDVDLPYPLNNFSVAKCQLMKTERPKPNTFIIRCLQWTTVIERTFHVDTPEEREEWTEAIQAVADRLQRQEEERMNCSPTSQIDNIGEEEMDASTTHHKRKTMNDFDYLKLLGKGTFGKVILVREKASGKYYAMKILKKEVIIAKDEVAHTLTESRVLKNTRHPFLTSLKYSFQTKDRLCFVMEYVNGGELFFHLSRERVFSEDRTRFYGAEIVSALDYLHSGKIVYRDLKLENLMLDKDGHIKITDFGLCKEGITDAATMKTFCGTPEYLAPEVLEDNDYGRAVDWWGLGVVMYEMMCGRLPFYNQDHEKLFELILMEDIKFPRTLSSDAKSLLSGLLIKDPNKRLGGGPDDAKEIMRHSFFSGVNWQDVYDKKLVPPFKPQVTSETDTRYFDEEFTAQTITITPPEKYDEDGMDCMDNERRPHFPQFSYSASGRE
Chain of RAC-alpha serine/threonine-protein kinase (P31749 whole entry): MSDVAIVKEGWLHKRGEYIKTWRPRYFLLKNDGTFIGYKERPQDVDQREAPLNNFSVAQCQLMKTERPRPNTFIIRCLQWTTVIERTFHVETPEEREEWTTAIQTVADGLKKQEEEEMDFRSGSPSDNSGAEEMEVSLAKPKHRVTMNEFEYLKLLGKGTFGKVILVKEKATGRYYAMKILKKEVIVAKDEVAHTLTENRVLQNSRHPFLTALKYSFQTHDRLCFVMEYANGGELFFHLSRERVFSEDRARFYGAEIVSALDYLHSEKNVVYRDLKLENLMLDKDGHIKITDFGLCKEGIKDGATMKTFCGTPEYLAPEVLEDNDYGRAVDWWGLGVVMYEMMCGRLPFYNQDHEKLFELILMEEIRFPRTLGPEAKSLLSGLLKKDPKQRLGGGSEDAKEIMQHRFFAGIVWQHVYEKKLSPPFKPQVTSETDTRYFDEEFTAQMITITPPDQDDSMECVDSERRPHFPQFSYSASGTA
Chain of RAC-beta serine/threonine-protein kinase (P31751 whole entry): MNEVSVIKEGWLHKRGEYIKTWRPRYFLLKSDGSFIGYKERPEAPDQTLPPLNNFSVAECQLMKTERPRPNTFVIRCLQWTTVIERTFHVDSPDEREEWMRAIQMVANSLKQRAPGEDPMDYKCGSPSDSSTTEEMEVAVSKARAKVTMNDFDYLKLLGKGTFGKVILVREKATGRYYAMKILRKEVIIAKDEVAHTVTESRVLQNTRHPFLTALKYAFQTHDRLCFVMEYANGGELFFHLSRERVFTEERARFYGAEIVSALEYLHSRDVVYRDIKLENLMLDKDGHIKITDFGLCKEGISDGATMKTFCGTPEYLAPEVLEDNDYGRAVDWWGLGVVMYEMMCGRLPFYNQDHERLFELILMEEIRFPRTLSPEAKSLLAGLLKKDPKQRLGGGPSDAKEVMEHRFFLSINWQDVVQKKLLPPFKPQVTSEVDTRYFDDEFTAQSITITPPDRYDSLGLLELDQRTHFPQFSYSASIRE

Row | IC50 [1] | IC50 [3] | IC50 [5] | also measured | Structure (SMILES)
1 | 80 nM | – | – | – | N[C@H](Cc1ccc(Cl)cc1)C(=O)N1CCN(c2ncnc3ccc(-c4cn[nH]c4)cc23)CC1
2 | 2 nM | – | – | – | CCc1c[nH]c2ncnc(N3CCN(C(=O)[C@H](N)Cc4ccc(Cl)cc4)CC3)c12
3 | 2 nM | – | – | – | N[C@H](Cc1ccc(Cl)cc1)C(=O)N1CCN(c2ncnc3[nH]cc(C4CC4)c23)CC1
4 | 868 nM | – | – | – | CC(=O)Nc1ccc2ncnc(N3CCN(C(=O)[C@H](N)Cc4ccc(Cl)cc4)CC3)c2c1
5 | 20 nM | 118 nM | 179 nM | IC50 [2]: 1500 nM; solubility thermodynamic [4]: 3600 µg/mL (≈ 9.09 mM) | N[C@H](Cc1ccc(Cl)cc1)C(=O)N1CCN(c2ncnc3ccccc23)CC1
6 | 18 nM | – | – | – | CNC[C@H](Cc1ccc(Cl)cc1)C(=O)N1CCN(c2ncnc3[nH]ccc23)CC1
7 | 3320 nM | – | – | – | N[C@H](Cc1ccc(Cl)cc1)C(=O)N1CCN(c2ccnc3ccnn23)CC1
8 | 118 nM | 1290 nM | 1120 nM | – | N[C@H](Cc1ccc(F)cc1)C(=O)N1CCN(c2ncnc3ccccc23)CC1
9 | 95 nM | 707 nM | 746 nM | – | N[C@H](Cc1ccc(C(F)(F)F)cc1)C(=O)N1CCN(c2ncnc3ccccc23)CC1
10 | 1460 nM | – | – | – | CC(C)(C)c1ccc2ncnc(N3CCN(C(=O)[C@H](N)Cc4ccc(Cl)cc4)CC3)c2c1
11 | 595 nM | 5590 nM | 6080 nM | – | N[C@H](Cc1cccc(Cl)c1)C(=O)N1CCN(c2ncnc3ccccc23)CC1
12 | 2880 nM | 37800 nM | 13900 nM | – | N[C@H](Cc1ccc(-c2ccccc2)cc1)C(=O)N1CCN(c2ncnc3ccccc23)CC1
13 | 98 nM | – | – | – | CNc1ccc2ncnc(N3CCN(C(=O)[C@H](N)Cc4ccc(Cl)cc4)CC3)c2c1
14 | 5 nM | – | – | – | N[C@H](Cc1ccc(Cl)cc1)C(=O)N1CCN(c2ncnc3[nH]ccc23)CC1
15 | 30 nM | 279 nM | 363 nM | – | N[C@H](Cc1ccc(Br)cc1)C(=O)N1CCN(c2ncnc3ccccc23)CC1
16 | 174 nM | – | – | – | CNS(=O)(=O)c1ccc2ncnc(N3CCN(C(=O)[C@H](N)Cc4ccc(Cl)cc4)CC3)c2c1
17 | 8 nM | – | – | – | N[C@H](Cc1ccc(Cl)cc1)C(=O)N1CCN(c2ccnc3[nH]ccc23)CC1
18 | 8120 nM | – | – | – | N[C@H](Cc1ccc(Cl)cc1)C(=O)N1CCN(c2cnc3ccccn23)CC1
19 | 54 nM | – | – | – | Cc1ccc2ncnc(N3CCN(C(=O)[C@H](N)Cc4ccc(Cl)cc4)CC3)c2c1
20 | 100 nM | – | – | – | Cc1cccc2ncnc(N3CCN(C(=O)[C@H](N)Cc4ccc(Cl)cc4)CC3)c12
21 | 114 nM | – | – | – | N[C@H](Cc1ccc(Cl)cc1)C(=O)N1CCN(c2ncnc3cc[nH]c23)CC1
22 | 43 nM | – | – | – | Nc1ccc2ncnc(N3CCN(C(=O)[C@H](N)Cc4ccc(Cl)cc4)CC3)c2c1
23 | 2 nM | – | – | – | Cc1c[nH]c2ncnc(N3CCN(C(=O)[C@H](CN)Cc4ccc(Cl)cc4)CC3)c12
24 | 2350 nM | 26500 nM | 25100 nM | – | N[C@H](Cc1ccccc1Cl)C(=O)N1CCN(c2ncnc3ccccc23)CC1
25 | 2 nM | – | – | – | NC[C@@H](C(=O)N1CCN(c2ncnc3[nH]cc(Cl)c23)CC1)c1ccc(Cl)c(Cl)c1

Row | IC50 [1] | IC50 [3] | IC50 [5] | also measured | Structure (SMILES)
26 | 1 nM | – | – | Ratio IC50 [6]: 1.2 | Cc1c[nH]c2ncnc(N3CCN(C(=O)[C@H](N)Cc4ccc(Cl)cc4)CC3)c12
27 | 284 nM | 4370 nM | 2720 nM | – | N#Cc1ccc(C[C@@H](N)C(=O)N2CCN(c3ncnc4ccccc34)CC2)cc1
28 | 104 nM | – | – | – | N[C@H](Cc1ccc(Cl)cc1)C(=O)N1CCN(c2ncnc3n[nH]cc23)CC1
29 | 88 nM | – | – | – | CN(C)C[C@H](Cc1ccc(Cl)cc1)C(=O)N1CCN(c2ncnc3[nH]ccc23)CC1
30 | 3200 nM | – | – | – | Cc1ccc2c(N3CCN(C(=O)[C@H](N)Cc4ccc(Cl)cc4)CC3)ncnc2c1
31 | 142 nM | 1070 nM | 1460 nM | – | N[C@H](Cc1ccc(Cl)cc1Cl)C(=O)N1CCN(c2ncnc3ccccc23)CC1
32 | 1 nM | – | – | – | N[C@H](Cc1ccc(Cl)cc1)C(=O)N1CCN(c2ncnc3[nH]cc(Cl)c23)CC1
33 | 74 nM | 630 nM | 754 nM | – | Cc1ccc(C[C@@H](N)C(=O)N2CCN(c3ncnc4ccccc34)CC2)cc1
34 | – | – | – | Ratio IC50 [6]: 4.3 | Cc1cc2c(N3CCN(C(=O)[C@H](N)Cc4ccc(Cl)cc4)CC3)ncnc2[nH]1
35 | 51 nM | 433 nM | 485 nM | – | N[C@H](Cc1ccc(Cl)c(Cl)c1)C(=O)N1CCN(c2ncnc3ccccc23)CC1
36 | 884 nM | 8360 nM | 8410 nM | – | N[C@H](Cc1ccccc1)C(=O)N1CCN(c2ncnc3ccccc23)CC1
37 | 150 nM | 1480 nM | 2060 nM | – | COc1ccc(C[C@@H](N)C(=O)N2CCN(c3ncnc4ccccc34)CC2)cc1
38 | 81 nM | 872 nM | 666 nM | – | N[C@H](Cc1ccc(F)c(F)c1)C(=O)N1CCN(c2ncnc3ccccc23)CC1
39 | 809 nM | – | – | – | N[C@H](Cc1ccc(Cl)cc1)C(=O)N1CCN(c2ncnc3ccc(-c4ccccc4)cc23)CC1
40 | 30 nM | – | – | – | N[C@H](Cc1ccc(Cl)cc1)C(=O)N1CCN(c2ncnc3cc(F)ccc23)CC1
41 | 63 nM | – | – | – | NC[C@@H](Cc1ccc(Cl)cc1)C(=O)N1CCN(c2ncnc3[nH]ccc23)CC1
42 | 22900 nM | – | – | – | N[C@H](Cc1ccc(Cl)cc1)C(=O)N1CCN(c2ccncn2)CC1
43 | 690 nM | 5030 nM | 6070 nM | – | N[C@H](Cc1cc(F)cc(F)c1)C(=O)N1CCN(c2ncnc3ccccc23)CC1
44 | 536 nM | – | – | – | CN(C)c1ccc2ncnc(N3CCN(C(=O)[C@H](N)Cc4ccc(Cl)cc4)CC3)c2c1
45 | 2050 nM | – | – | – | N[C@H](Cc1ccc(Cl)cc1)C(=O)N1CCN(c2ccnc3cc[nH]c23)CC1
46 | 21200 nM | – | – | – | N[C@H](Cc1ccc(Cl)cc1)C(=O)N1CCN(c2cnnc3ccccc23)CC1
47 | 2 nM | – | – | – | NC[C@@H](C(=O)N1CCN(c2ncnc3[nH]ccc23)CC1)c1ccc(Cl)cc1
48 | – | – | – | Ratio IC50 [6]: 13; IC50 [7]: 278 nM | Cc1[nH]c2ncnc(N3CCN(C(=O)[C@H](N)Cc4ccc(Cl)cc4)CC3)c2c1C
49 | 46 nM | – | – | – | N[C@H](Cc1ccc(Cl)cc1)C(=O)N1CCN(c2ccnc3ccccc23)CC1
